In brackets after ≈: the same amount, converted by molar mass.
How the values were obtained:
[1] = system: Human immunodeficiency virus 1; assay: Inhibitory concentration for cytopathicity of HIV-1 (HTLV-IIIB) in MT-4 cells; format: functional, organism-based; conditions: Human immunodeficiency virus 1, MT4
[2] = system: Human immunodeficiency virus 2; assay: Inhibitory concentration for cytopathicity of HIV-2 (LAV-2ROD) in MT-4 cells; format: functional, organism-based; conditions: Human immunodeficiency virus 2, MT4
[3] = 50% cytotoxic concentrations for mock-infected MT-4 cells; format: cell-based, MT4; conditions: human
How it was run: (§1)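 Mock-infected MT-4 cells were exposed to the compounds. Viability was read by a tetrazolium (MTT) colorimetric method in 96-well microtrays. The value is the concentration that is 50% cytotoxic, given as the mean of at least three experiments.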

[4] = system: Human immunodeficiency virus 1; assay: Inhibitory concentration for cytopathicity of HIV-1 (HTLV-IIIB) in CEM cells; format: functional, organism-based; conditions: Human immunodeficiency virus 1, CCRF-CEM
How it was run: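 HIV-1 (HTLV-IIIB)-infected CEM cells were treated with the compounds. Cell viability was determined by a tetrazolium (XTT) assay. The 50% inhibitory concentration for cytopathicity is the mean of at least three experiments.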

[5] = 50% cytotoxic concentrations for mock-infected MT-4 cells.; format: cell-based, MT4; conditions: human; how it was run: as §1
[6] = system: HuT78; assay: Inhibitory concentration that reduced the number of gaint cells by 50% between HIV-2 infected HUT-78 cells and uninfected MOLT-4 cells; format: functional, cell-based; conditions: Homo sapiens
How it was run: (§2)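 MOLT-4 cells were cocultured with an equal number of HUT-78/HTLV-IIIB or HUT-78/LAV-2ROD cells at various compound concentrations for 24 h. Giant cells were counted microscopically and analysed by laser flow cytometry. The value is the concentration reducing giant cell number by 50%, as the mean of at least three experiments.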

[7] = system: HuT78; assay: Inhibitory concentration that reduced the number of gaint cells by 50% between HIV-1 infected HUT-78 cells and uninfected MOLT-4 cells; format: functional, cell-based; conditions: Homo sapiens; how it was run: as §2
[8] = system: HuT78; assay: Inhibitory concentration that reduced the number of gaint cells by 50% between HIV-1 infected HUT-78 cells and uninfected MOLT-4 cells.; format: functional, cell-based; conditions: Homo sapiens; how it was run: as §2
[9] = system: HuT78; assay: Inhibitory concentration that reduced the number of gaint cells by 50% between HIV-2 infected HUT-78 cells and uninfected MOLT-4 cells.; format: functional, cell-based; conditions: Homo sapiens; how it was run: as §2

IC50 [1] [mg/L] | IC50 [2] [mg/L] | IC50 [4] [mg/L] | SMILES | CC50 [3] [mg/L] | CC50 [5] [mg/L] | IC50 [6] [mg/L] | IC50 [7] [mg/L] | IC50 [8] [mg/L] | IC50 [9] [mg/L]
> 100 | > 100 |  | COC(=O)c1cc(C(c2cc(C)c(O)c(C(=O)OC)c2)c2cc(C)c(O)c(C(=O)OC)c2)cc(C)c1O | > 100 |  |  |  |  | 
> 100 | > 100 | > 205 | Cc1cc(C(O)(c2cc(C)c(O)c(C(=O)O)c2)c2cc(C)c(O)c(C(=O)O)c2)cc(C(=O)O)c1O | > 100 |  |  |  |  | 
> 100 | > 100 | > 78 | COC(=O)c1cc(C(c2ccc(O)c(C(=O)OC)c2)c2ccc(O)c(C(=O)OC)c2)ccc1O | 52 (≈ 111 µM) |  | > 100 | > 100 |  | 
75 (≈ 193 µM) | 79 (≈ 203 µM) | 20 (≈ 51.5 µM) | O=C(O)c1cc(Cc2cc(C(=O)O)c(O)c3ccccc23)c2ccccc2c1O |  | 73 (≈ 188 µM) |  |  | > 20 | > 20
 |  | 50.2 | CC1=C/C(=C(/c2cc(C)c(O)c(C(=O)[O-])c2)c2c(Cl)ccc(S(=O)(=O)[O-])c2Cl)C=C(C(=O)[O-])C1=O.[Na+].[Na+].[Na+] [CHROME AZUROL S] |  |  |  |  |  | 
> 100 | > 100 | > 125 | O=C(O)c1cccc(Cc2cccc(C(=O)O)c2O)c1O |  | > 100 |  |  |  | 

The next lines start with the molecule.

SMILES | IC50 [1] [mg/L] | IC50 [2] [mg/L] | IC50 [4] [mg/L] | CC50 [3] [mg/L] | CC50 [5] [mg/L] | IC50 [6] [mg/L] | IC50 [7] [mg/L] | IC50 [8] [mg/L] | IC50 [9] [mg/L]
Cc1cc(Cc2cc(C)c(O)c(C(=O)O)c2)cc(C(=O)O)c1O | > 100 | > 100 | 55.5 (≈ 175 µM) | > 100 |  |  |  |  | 
O=C(O)c1cc(Cc2cc(Cl)c(O)c(C(=O)O)c2)cc(Cl)c1O | > 100 | > 100 | 117 (≈ 328 µM) |  | > 100 |  |  |  | 
O=C(O)C1=CC(=C(c2ccc(O)c(C(=O)O)c2)c2ccc(O)c(C(=O)O)c2)C=CC1=O [AURINTRICARBOXYLIC ACID] | 1.1 (≈ 2.6 µM) | 0.85 (≈ 2.01 µM) | 2.1 (≈ 4.97 µM) | 280 (≈ 663 µM) |  | 4 (≈ 9.47 µM) |  |  | 
O=C(O)c1cc(Cc2ccc(O)c(C(=O)O)c2)ccc1O | > 100 | > 100 | > 276 |  | > 100 |  |  |  | 
Cc1cc(C(c2cc(C)c(O)c(C(=O)O)c2)c2cc(C)c(O)c(C(=O)O)c2)cc(C(=O)O)c1O | 80 (≈ 172 µM) | 67 (≈ 144 µM) | > 186 | 82 (≈ 176 µM) |  | > 20 | > 20 |  | 
O=C(O)c1cc(Br)cc(Cc2cc(Br)cc(C(=O)O)c2O)c1O | > 100 | > 100 | 72.1 (≈ 162 µM) |  | > 100 |  |  |  | 
O=C(O)c1cc(C(c2ccc(O)c(C(=O)O)c2)c2ccc(O)c(C(=O)O)c2)ccc1O | > 100 | 13 (≈ 30.6 µM) | 32.5 (≈ 76.6 µM) | 256 (≈ 603 µM) |  | 15 (≈ 35.3 µM) | > 100 |  | 
O=C(O)c1cc(Cc2cc(Br)c(O)c(C(=O)O)c2)cc(Br)c1O | > 100 | > 100 |  |  | > 100 |  |  |  | 
O=S(=O)([O-])c1cc(Cl)cc(Cc2cc(Cl)cc(S(=O)(=O)[O-])c2O)c1O.[Na+].[Na+] | > 100 | > 100 | 123 | > 100 |  | > 100 | > 100 |  | 
O=C(O)c1cc(C(O)(c2ccc(O)c(C(=O)O)c2)c2ccc(O)c(C(=O)O)c2)ccc1O | > 100 | 15 (≈ 34.1 µM) | 50.4 (≈ 114 µM) | 248 (≈ 563 µM) |  | 15 (≈ 34.1 µM) | > 100 |  | 
COC(=O)c1cc(C(O)(c2ccc(O)c(C(=O)OC)c2)c2ccc(O)c(C(=O)OC)c2)ccc1O | > 100 | > 100 | > 78 | 66 (≈ 137 µM) |  | > 100 | > 100 |  | 

Source: ChEMBL document CHEMBL1125737, “Synthesis and anti-HIV activities of low molecular weight aurintricarboxylic acid fragments and related compounds” (J Med Chem, 1991)
